Numbered stars: 1 amine (or outer) side, 2 acyl side, 3 side chain; on linkers, the order of the positions; unused ones are H or OH. Square brackets hold non-standard residues; d marks the D form. Peptide text beside a SMILES is read from it. X1 = O=C([C@@H]1Cc2cc(O)ccc2CN1[*:1])[*:2]; Tic(7-OH) = O=C(O)[C@@H]1Cc2ccc(O)cc2CN1
Key:
[1] = target: T1, Type-2 angiotensin II receptor (Homo sapiens, UniProt P50052); test: Displacement of [125-I]-[Sar1, Ile8] from recombinant human AT2R transfected in human HEK293 cells incubated for 2 hrs by liquid scintillation counter analysis; type: cell-based
T1 sequence (P50052 whole entry): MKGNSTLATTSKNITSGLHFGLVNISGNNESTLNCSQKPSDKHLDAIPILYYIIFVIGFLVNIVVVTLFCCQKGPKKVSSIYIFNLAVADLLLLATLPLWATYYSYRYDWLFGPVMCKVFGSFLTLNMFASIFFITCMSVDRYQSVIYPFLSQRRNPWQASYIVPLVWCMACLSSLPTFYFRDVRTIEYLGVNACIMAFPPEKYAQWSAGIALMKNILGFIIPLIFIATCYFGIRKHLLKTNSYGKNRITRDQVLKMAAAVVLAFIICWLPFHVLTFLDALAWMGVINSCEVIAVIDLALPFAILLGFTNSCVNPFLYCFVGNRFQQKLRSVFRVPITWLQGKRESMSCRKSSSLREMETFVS

[2] = Stability of compound in human plasma assessed as parent compound remaining incubated for 24 hrs by LC-MS/MS analysis; type: ADME, cell-free; conditions: read-out: Stabilty
In short: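 Peptides were incubated in human plasma and sampled at different time intervals up to 24 h. Remaining concentration was monitored by LC-MS using selected abundant transitions and expressed relative to the initial concentration.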

[3] = target: T2, Type-1 angiotensin II receptor (Homo sapiens, UniProt P30556); test: Displacement of [125-I]-[Sar1, Ile8] from recombinant human AT1R transfected in human HEK293 cells incubated for 2 hrs by liquid scintillation counter analysis; type: cell-based
T2 sequence (P30556 whole entry): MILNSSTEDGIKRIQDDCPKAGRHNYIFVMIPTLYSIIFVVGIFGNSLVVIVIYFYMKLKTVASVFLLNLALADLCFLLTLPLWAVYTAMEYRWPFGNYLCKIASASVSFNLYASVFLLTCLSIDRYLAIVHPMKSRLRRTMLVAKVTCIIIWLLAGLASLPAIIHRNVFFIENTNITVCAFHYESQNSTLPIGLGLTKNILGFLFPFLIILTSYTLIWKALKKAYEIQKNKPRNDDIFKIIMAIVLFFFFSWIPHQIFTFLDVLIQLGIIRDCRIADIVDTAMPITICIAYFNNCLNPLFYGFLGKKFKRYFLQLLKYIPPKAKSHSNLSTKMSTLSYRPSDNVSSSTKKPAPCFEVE

[4] = species: Homo sapiens; test: Selectivity index, ratio of IC50 for displacement of [125-I]-[Sar1, Ile8] from recombinant human AT1R transfected in human HEK293 cells to IC50 for displacement of [125-I]-[Sar1, Ile8] from recombinant human AT2R transfected in human HEK293 cells

Row | Compound | IC50 [1] | remaining at 24 h [2] | IC50 [3] | Ratio IC50 [4]
1 | CC[C@H](C)[C@H](NC(=O)[C@H](Cc1ccc(O)cc1)NC(=O)[C@@H](NC(=O)[C@H](CCCNC(=N)N)NC(=O)[C@@H](N)CC(=O)O)C(C)C)C(=O)N[C@H]1Cc2c([nH]c3ccccc23)CN(CC(=O)N[C@@H](Cc2ccccc2)C(=O)O)C1=O | 45.7 nM | > 50% | > 10000 nM | > 219
2 | CC[C@H](C)[C@H](NC(=O)[C@H](Cc1ccc(O)cc1)NC(=O)[C@@H](NC(=O)[C@@H](N)CCCNC(=N)N)C(C)C)C(=O)N[C@H]1Cc2c([nH]c3ccccc23)CN(CC(=O)N[C@@H](Cc2ccccc2)C(=O)O)C1=O | 107 nM | 70% | > 10000 nM | > 94
3 | CC[C@H](C)[C@H](NC(=O)[C@H](Cc1ccc(O)cc1)NC(=O)[C@@H](NC(=O)[C@H](CCCNC(=N)N)NC(=O)[C@@H](N)CC(=O)O)C(C)C)C(=O)N1Cc2cc(O)ccc2C[C@H]1C(=O)N1CCC[C@H]1C(=O)N[C@@H](Cc1ccccc1)C(=O)O (H-DRVYI[Tic(7-OH)]PF-OH) | 89.2 nM | > 90% | > 10000 nM | > 112
4 | H-DRVYIYPF-OH |  | > 50% | 72600 nM | 18000

The next compounds have a lower IC50 [3] than those just listed; values first:

Row | IC50 [1] | remaining at 24 h [2] | IC50 [3] | Compound | Ratio IC50 [4]
5 | 59.3 nM | > 50% | 174 nM | CC[C@H](C)[C@H](NC(=O)[C@H](Cc1ccc(O)cc1)NC(=O)[C@@H](NC(=O)[C@H](CCCNC(=N)N)NC(=O)[C@@H](N)CC(=O)O)C(C)C)C(=O)N1Cc2ccc(O)cc2C[C@H]1C(=O)N1CCC[C@H]1C(=O)N[C@@H](Cc1ccccc1)C(=O)O (H-DRVYI[X1]PF-OH) | 2.9
6 | 119 nM | > 70% | 134 nM | CC[C@H](C)[C@H](NC(=O)[C@H](Cc1ccc(O)cc1)NC(=O)[C@@H](NC(=O)[C@@H](N)CCCNC(=N)N)C(C)C)C(=O)N1Cc2cc(O)ccc2C[C@H]1C(=O)N1CCC[C@H]1C(=O)N[C@@H](Cc1ccccc1)C(=O)O (H-RVYI[Tic(7-OH)]PF-OH) | 1.1
7 | 315 nM | > 50% | 2010 nM | CC[C@H](C)[C@H](NC(=O)[C@H](Cc1ccc(O)cc1)NC(=O)[C@@H](NC(=O)[C@@H](N)CCCNC(=N)N)C(C)C)C(=O)N1Cc2ccc(O)cc2C[C@H]1C(=O)N1CCC[C@H]1C(=O)N[C@@H](Cc1ccccc1)C(=O)O (H-RVYI[X1]PF-OH) | 6.4
